Data from ChEMBL document CHEMBL1138360, “Hypoxia-selective 3-alkyl 1,2,4-benzotriazine 1,4-dioxides: the influence of hydrogen bond donors on extravascular transport and antitumor activity” (J Med Chem, 2007).

Experiments:
HT-29 [1] = assay: Ratio of IC50 for HT29 cells in aerobic condition to IC50 for HT29 cells in hypoxic condition after 4 hrs; assay type: functional, Homo sapiens
Method in brief: (§1)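 Aerobic and anoxic (H2/Pd chamber) IC50s measured in the same experiment after 4 h exposure, HT29 or SiHa cells. Ratio computed as aerobic IC50/anoxic IC50.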

HT-29 [2] = assay: Drug penetration in anoxic HT29 cells assessed as penetration half distance; assay type: ADME, cell-based; conditions: human
SiHa [3] = assay: Cytotoxicity against SiHa cells under hypoxic condition after 4 hrs; assay type: functional, cell-based; conditions: Homo sapiens
Method in brief: (§2)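 HT29 or SiHa cells exposed to drug for 4 h in 96-well plates under anoxia (H2/Pd anaerobic chamber). IC50 determined.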

HT-29 [4] = assay: Cytotoxicity against HT29 cells under hypoxic condition after 4 hrs; assay type: functional, cell-based; conditions: Homo sapiens, HT-29, 4 h; method in brief: as §2
[5] = Cmax in CD1 mouse plasma at 133 umol/kg, ip; assay type: ADME, organism-based; set-up: dose 133 umol/kg, route intraperitoneal
Method in brief: (§3)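 Single i.p. dose to homozygous nude CD-1 Foxn1nu mice, at 75 or 100% of MTD (MTD set by 1.33-fold dose steps; highest dose without death, >15% weight loss or severe morbidity in any of six mice). Total drug measured in plasma by HPLC. AUC, Cmax and terminal t½ derived noncompartmentally. Measured levels taken as free drug.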

[6] = AUC (0 to infinity) in CD1 mouse plasma at 133 umol/kg, ip; assay type: ADME, organism-based; set-up: dose 133 umol/kg, route intraperitoneal, time infinity; method in brief: as §3
SiHa [7] = assay: Ratio of IC50 for SiHa cells in aerobic condition to IC50 for SiHa cells in hypoxic condition after 4 hrs; assay type: functional, Homo sapiens; method in brief: as §1
[8] = Terminal half life in CD1 mouse plasma at 133 umol/kg, ip; assay type: ADME, organism-based; method in brief: as §3
[9] = Toxicity in ip dosed CD1 mouse; assay type: organism-based; conditions: in vivo
Method in brief: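 Single i.p. doses given to homozygous nude CD-1 Foxn1nu mice, with the vehicle formulated per compound. Doses escalated in 1.33-fold increments. MTD was defined as the highest dose causing no mortality, no body weight loss >15% and no other severe morbidity in any of six mice.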

HT-29 [10] = assay: Cell viability in anoxic HT29 cells assessed as drug level providing 10% surviving fraction by clonogenic assay; assay type: cell-based; conditions: human
HT-29 [11] = assay: Diffusion coefficient, D in aerobic HT29 multicellular layers; assay type: ADME, cell-based; conditions: human
Method in brief: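 Drug flux measured through HT29 multicellular layers on Teflon support membranes under 95% O2 at 37 °C, 50 µM initial donor concentration. Donor and receiver levels fitted with a diffusion model. Layer thickness estimated from flux of internal standard urea.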

[12] = AUC (0 to infinity) in CD1 mouse plasma at 562 umol/kg, ip; assay type: ADME, organism-based; set-up: dose 562 umol/kg, time infinity, route intraperitoneal; method in brief: as §3
HT-29 [13] = assay: Antitumor activity against HT29 tumor inoculated in CD1 nude mouse at 562 umol/kg, ip administered 5 mins after gamma irradiation by excision assay relative to radiation alone; assay type: functional, Homo sapiens
Method in brief: (§4)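 HT29 xenografts in nude CD-1 mice received 20 Gy γ radiation, then a single i.p. drug dose 5 min later, at 100% or 75% of MTD. Tumors excised 18 h afterwards, dissociated to single cells and plated for clonogens/g tumor. Hypoxic cell kill = log(clonogens/g, radiation only) − log(clonogens/g, radiation + drug).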

[14] = Cmax in CD1 mouse plasma at 562 umol/kg, ip; assay type: ADME, organism-based; set-up: dose 562 umol/kg, route intraperitoneal; method in brief: as §3
HT-29 [15] = assay: Antitumor activity against HT29 tumor inoculated in CD1 nude mouse at 562 umol/kg, ip relative to control; assay type: functional, Homo sapiens
[16] = Terminal half life in CD1 mouse plasma at 562 umol/kg, ip; assay type: ADME, organism-based; method in brief: as §3
HT-29 [17] = assay: Antitumor activity against HT29 tumor inoculated in CD1 nude mouse at 316 umol/kg, ip administered 5 mins after gamma irradiation by excision assay relative to radiation alone; assay type: functional, Homo sapiens; method in brief: as §4
[18] = AUC (0 to infinity) in CD1 mouse plasma at 316 umol/kg, ip; assay type: ADME, organism-based; set-up: dose 316 umol/kg, time infinity, route intraperitoneal; method in brief: as §3
[19] = Terminal half life in CD1 mouse plasma at 316 umol/kg, ip; assay type: ADME, organism-based; method in brief: as §3
[20] = Cmax in CD1 mouse plasma at 316 umol/kg, ip; assay type: ADME, organism-based; set-up: dose 316 umol/kg, route intraperitoneal; method in brief: as §3
[21] = AUC (0 to infinity) in CD1 mouse plasma at 750 umol/kg, ip; assay type: ADME, organism-based; set-up: dose 750 umol/kg, time infinity, route intraperitoneal; method in brief: as §3
[22] = Cmax in CD1 mouse plasma at 750 umol/kg, ip; assay type: ADME, organism-based; set-up: dose 750 umol/kg, route intraperitoneal; method in brief: as §3
[23] = Terminal half life in CD1 mouse plasma at 750 umol/kg, ip; assay type: ADME, organism-based; method in brief: as §3
HT-29 [24] = assay: Antitumor activity against HT29 tumor inoculated in CD1 nude mouse at 750 umol/kg, ip administered 5 mins after gamma irradiation by excision assay relative to radiation alone; assay type: functional, Homo sapiens; method in brief: as §4
HT-29 [25] = assay: Antitumor activity against HT29 tumor inoculated in CD1 nude mouse at 1000 umol/kg, ip relative to control

With `CCc1n[n+]([O-])c2ccc(OCCN3CCCCC3)cc2[n+]1[O-]` the “Ratio IC50” value (HT-29 [1]) was 254, the Penetration half distance (HT-29 [2]) was 34 µm and the IC50 (SiHa [3]) was 1 µM. For the same molecule, the IC50 (HT-29 [4]) was 1.5 µM, the Cmax [5] was 9.8 µM and the AUC(0-inf) [6] was 7.75 µM·h. The “Ratio IC50” value (SiHa [7]) was 302, the half-life [8] was 25 min and the MTD [9] was 178 µmol/kg. For the same molecule, the Activity (HT-29 [10]) was 6.8 µM·h.

With `CCc1n[n+]([O-])c2ccccc2[n+]1[O-]` the “Ratio IC50” value (HT-29 [1]) was 54, the D (HT-29 [11]) was 26.12 10^-7cm2/sec and the Penetration half distance (HT-29 [2]) was 63 µm. The AUC(0-inf) [12] was 146 µM·h, the IC50 (SiHa [3]) was 5.9 µM and the Activity (HT-29 [13]) was 0.89%. It also gave an IC50 (HT-29 [4]) of 6.8 µM, a Cmax [14] of 271 µM and an Activity (HT-29 [15]) of 0.11%. The “Ratio IC50” value (SiHa [7]) was 84, the half-life [16] was 11.2 min and the MTD [9] was 562 µmol/kg. For the same molecule, the Activity (HT-29 [10]) was 19.7 µM·h.

In the case of `CCc1n[n+]([O-])c2cc(OCCCN3CCOCC3)ccc2[n+]1[O-]`, the “Ratio IC50” value (HT-29 [1]) is reported as 147, the Penetration half distance (HT-29 [2]) is reported as 34 µm and the IC50 (SiHa [3]) is reported as 1.3 µM. The Activity (HT-29 [17]) was 0.98%, the IC50 (HT-29 [4]) was 3 µM and the AUC(0-inf) [18] was 33 µM·h. For the same molecule, the “Ratio IC50” value (SiHa [7]) was 181, the half-life [19] was 36 min and the MTD [9] was 421 µmol/kg. It also gave a Cmax [20] of 30.1 µM and an Activity (HT-29 [10]) of 7.1 µM·h.

With `CCc1n[n+]([O-])c2ccc(OCCCN3CCOCC3)cc2[n+]1[O-]` the “Ratio IC50” value (HT-29 [1]) was 153, the D (HT-29 [11]) was 7.48 10^-7cm2/sec and the Activity (HT-29 [2]) was 64 µM. It also gave an AUC(0-inf) [21] of 162 µM·h, an IC50 (SiHa [3]) of 4.3 µM and an IC50 (HT-29 [4]) of 6.8 µM. For the same molecule, the Cmax [22] was 150 µM, the half-life [23] was 34.8 min and the “Ratio IC50” value (SiHa [7]) was 217. For the same molecule, the Activity (HT-29 [24]) was 1.66%, the MTD [9] was 1000 µmol/kg and the Activity (HT-29 [25]) was 0.14%. The Activity (HT-29 [10]) was 38.6 µM·h.
